Paper PMC11062580 (Science Advances, 2024)

How the values were obtained:
tau aggregation = conditions: phase 2 (curcumin) and phase 3 (methylene blue/LMTX) trials; cited from earlier work
PS19 mice [1] = assay: Serum AST as index of hepatic toxicity; format: in vivo, mouse; conditions: 10 mg/kg i.v. weekly for 10 weeks; n = 13; ELISA
PS19 mice [2] = assay: H&E histology of major organs; format: in vivo, mouse; conditions: 10 mg/kg i.v. weekly for 10 weeks
Procedure, shortened: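 Seeded PS19 mice were treated weekly i.v. at 10 mg/kg for 10 weeks with intranasal mannitol. Heart, liver, spleen, lung and kidney (n = 3) were fixed in 4% buffered formalin at 4°C overnight and embedded in paraffin. Sections of 5 µm were stained with hematoxylin and eosin.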

AD tau fibrils = assay: TEM of AD-extracted tau fibrils after treatment; format: biochemical; conditions: 0.02 mg/ml (86 μM 7-DP for MNPs-DP), 48 hours, 37°C; n = 10 images
C57BL/6J mice brain = assay: BBB penetration, Fe in brain by ICP-MS; format: in vivo, mouse; conditions: 10 mg/kg tail vein with intranasal mannitol; 2 hours; n = 3 per group
Procedure, shortened: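 Wild-type C57BL/6J mice aged 2 months received 20 μl of 2% mannitol intranasally, then test nanoparticles at 10 mg/kg by tail vein; controls received PBS. Mice were euthanized after 2 h and perfused. Half-brains were dried at 105°C, digested in concentrated HNO3/HCl at 80°C for 2 h and diluted. Fe was quantified by ICP-MS.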

tau K18^+ fibrils [3] = assay: Dot blot with anti-amyloid OC antibody; format: biochemical; conditions: 7-DP 2.5-100 μM or MNPs-DP 0.005-0.02 mg/ml, 24 h
tau K18^+ fibrils [4] = assay: TEM of tau K18+ aggregation with inhibitor; format: biochemical; conditions: 20 μM tau K18+, 48 h; 5-100 μM peptide or MNPs-DP 0.005-0.04 mg/ml
Procedure, shortened: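 Recombinant tau K18+ (20 µM final, PBS pH 7.4) was aggregated with 40 µM ThT, 15 µM heparin and 1 mM DTT at 37°C with 700 rpm double orbital shaking. Test peptide was at 5–100 µM; nanoparticles at 0.005–0.04 mg/ml. For TEM, 6 µl sample went on glow-discharged carbon grids for 5 min, then 2% uranyl acetate for 2 min.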

[5] = system: phosphorylated tau (ptau) pSer^202/Thr^205; assay: AT8 immunohistochemistry of hippocampus; format: in vivo, mouse; conditions: 10 mg/kg i.v. weekly for 10 weeks; n = 6 per group
Procedure, shortened: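 PS19 mice seeded stereotaxically with 1.5 µl recombinant K18+ tau fibril seeds (5 µg/µl). Dosing began 2 weeks later: tail-vein 10 mg/kg weekly for 10 weeks, with intranasal mannitol; vehicle was PBS. Brain sections were stained with AT8 (pSer202/Thr205) at 4°C overnight, then biotinylated anti-mouse secondary (1:1000, 1 h, 37°C). AT8-positive staining was quantified in hippocampal CA1 and CA3.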

tau K18^+ fibrils [6] = assay: TEM of preformed tau K18+ fibrils after treatment; format: biochemical; conditions: 7-DP 2.5-100 μM or MNPs-DP 0.005-0.02 mg/ml, 24 hours
PS19 mice [7] = assay: Novel object recognition test; format: in vivo, mouse; conditions: 10 mg/kg i.v. weekly for 10 weeks, n = 13
Procedure, shortened: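 PS19 mice seeded with K18+ fibrils, then weekly i.v. 10 mg/kg for 10 weeks with intranasal mannitol; PBS vehicle. Arena habituation was 10 min, 24 h before testing. Acquisition: two identical objects, 10 min. After 90 min in the home cage, retention: one familiar and one novel object, 10 min. Exploration was nose, mouth or forepaw contact. DR = TC/(TR + TC); […].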

tau K18^+ fibrils [8] = assay: ThT fragmentation assay of preformed tau K18+ fibrils; format: biochemical
PS19 mice [9] = assay: Barnes maze test; format: in vivo, mouse; conditions: 10 mg/kg i.v. weekly for 10 weeks
Procedure, shortened: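 Mice were seeded with K18+ fibrils (2-month males, 6-month females) and given weekly tail-vein 10 mg/kg for 10 weeks plus intranasal mannitol; PBS vehicle; C57BL/6J controls. Maze had 20 holes with an escape box. Acquisition was 10 trials (2/day, 15-min interval, 2 min each). Probe came 1 day later: tunnel replaced, 90 s, with primary latency and target-hole entries. Testing was blinded and randomized.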

Body weight of PS19 mice = format: in vivo, mouse; conditions: 10 mg/kg i.v. weekly for 10 weeks, with intranasal mannitol; n = 13 per group

Which clinical efficacy (tau aggregation) does the source give for COc1cc(/C=C/C(=O)CC(=O)/C=C/c2ccc(O)c(OC)c2)ccc1O [curcumin] here?
Its clinical efficacy is “have yet to show efficacy in treating disease”.

For CN(C)c1ccc2nc3ccc(=[N+](C)C)cc-3sc2c1 [methylene blue/LMTX, methylene blue], which clinical efficacy (tau aggregation) is on record?
Its clinical efficacy is “have yet to show efficacy in treating disease”.

Which results are given for MNPs-D-TLKIVWC [MNPs-DP]?
serum AST levels (PS19 mice [1]): comparable to the vehicle groups; histology of liver, spleen, heart, lung, kidney (PS19 mice [2]; H&E, n = 3, 100 day post-injection): no evidence of toxic changes or cell death in cellular structures; overall toxicity after 10 weeks (PS19 mice [2]; PS19 mice): without apparent toxic side effects in other body systems; fragmentation of AD-extracted tau fibrils by MNPs-DP or MNPs (AD tau fibrils): fragmented AD-extracted tau fibrils after a 48-hour incubation; BBB penetration (C57BL/6J mice brain): can cross the BBB; binding of anti-amyloid OC antibody to tau K18+ fibrils (tau K18^+ fibrils [3]): decrease of binding to anti-amyloid OC antibody; counts and length of tau K18+ fibrils (TEM) (tau K18^+ fibrils [4]): reduced the length of tau fibrils in a dose-dependent manner; AT8-positive tau pathology in hippocampus CA1 and CA3 [5]: significantly limited tau pathology in both the CA1 and CA3 regions; dose-dependent number/abundance of tau K18+ fibrils under TEM (tau K18^+ fibrils [6]): reduction of the abundance of tau K18^+ fibrils and a concurrent increase in the number of globular species; exploration of novel versus familiar object (PS19 mice [7]; 90-min interval): explored the novel object significantly longer than the familiar one; discriminatory index (DI) (PS19 mice [7]; versus vehicle): appeared to significantly improve the discriminatory index; discriminatory ratio (DR) (PS19 mice [7]; versus vehicle): appeared to significantly improve the discriminatory index (DI; Fig. 5G) and discriminatory ratio (DR); fragmentation of preformed tau K18+ fibrils, MNPs-DP and MNPs (ThT) (tau K18^+ fibrils [8]; 20 μM tau K18+ fibrils, MNPs-DP or MNPs 0.02 mg/ml, added at 10 hours, reference 50 μM 7-DP): fragmented preformed tau K18^+ fibrils as evidenced by the decrease of ThT signal; dose-dependent ThT fluorescence intensity of tau K18+ fibrils (tau K18^+ fibrils [8]; 7-DP 2.5-100 μM or MNPs-DP 0.005, 0.01, 0.02 mg/ml): reduction of ThT fluorescence intensity; memory function in probe trial, overall (PS19 mice [9]; compared with PBS-treated PS19 mice): comparable performance to WT mice and a significant improvement in memory function compared with PBS-treated PS19 mice; latency time to find escape hole, learning period (PS19 mice [9]; n = 13, 6 days): learned a new task quicker with a shorter latency time to find the escape hole compared to the vehicle- or naked MNP-treated PS19 mice; body weight of PS19 mice (Body weight of PS19 mice): consistent increase in body weights
